Activity calls are given as the source filed them. The rule behind the calls is not given here.
Tests used:
[1] = molecular target: T1, NAD-dependent protein deacylase sirtuin-6 (Homo sapiens, UniProt Q8N6T7); test: Binding affinity to SIRT6 (unknown origin) by surface plasmon resonance assay
[2] = Toxicity in mouse assessed as effect on body weight; conditions: in vivo
Summary of the method: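 Normal (non-diabetic) mice were dosed, and blood glucose and body weight were tracked over the study.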

Mus musculus = test: Antidiabetic activity in mouse model of type-2 diabetes mellitus assessed as reduction in blood glucose at 7.5 to 30 mg/kg, ip; type: functional, organism-based
Summary of the method: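 High-fat-diet-fed mice served as the type 2 diabetes model. Compound was given by intraperitoneal injection, and blood glucose and body weight were followed over time.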

[3] = molecular target: T2, Protein deacetylase HDAC6 (Homo sapiens, UniProt Q9UBN7); test: Inhibition of HDAC6 (unknown origin)
T2 sequence (Q9UBN7 whole entry): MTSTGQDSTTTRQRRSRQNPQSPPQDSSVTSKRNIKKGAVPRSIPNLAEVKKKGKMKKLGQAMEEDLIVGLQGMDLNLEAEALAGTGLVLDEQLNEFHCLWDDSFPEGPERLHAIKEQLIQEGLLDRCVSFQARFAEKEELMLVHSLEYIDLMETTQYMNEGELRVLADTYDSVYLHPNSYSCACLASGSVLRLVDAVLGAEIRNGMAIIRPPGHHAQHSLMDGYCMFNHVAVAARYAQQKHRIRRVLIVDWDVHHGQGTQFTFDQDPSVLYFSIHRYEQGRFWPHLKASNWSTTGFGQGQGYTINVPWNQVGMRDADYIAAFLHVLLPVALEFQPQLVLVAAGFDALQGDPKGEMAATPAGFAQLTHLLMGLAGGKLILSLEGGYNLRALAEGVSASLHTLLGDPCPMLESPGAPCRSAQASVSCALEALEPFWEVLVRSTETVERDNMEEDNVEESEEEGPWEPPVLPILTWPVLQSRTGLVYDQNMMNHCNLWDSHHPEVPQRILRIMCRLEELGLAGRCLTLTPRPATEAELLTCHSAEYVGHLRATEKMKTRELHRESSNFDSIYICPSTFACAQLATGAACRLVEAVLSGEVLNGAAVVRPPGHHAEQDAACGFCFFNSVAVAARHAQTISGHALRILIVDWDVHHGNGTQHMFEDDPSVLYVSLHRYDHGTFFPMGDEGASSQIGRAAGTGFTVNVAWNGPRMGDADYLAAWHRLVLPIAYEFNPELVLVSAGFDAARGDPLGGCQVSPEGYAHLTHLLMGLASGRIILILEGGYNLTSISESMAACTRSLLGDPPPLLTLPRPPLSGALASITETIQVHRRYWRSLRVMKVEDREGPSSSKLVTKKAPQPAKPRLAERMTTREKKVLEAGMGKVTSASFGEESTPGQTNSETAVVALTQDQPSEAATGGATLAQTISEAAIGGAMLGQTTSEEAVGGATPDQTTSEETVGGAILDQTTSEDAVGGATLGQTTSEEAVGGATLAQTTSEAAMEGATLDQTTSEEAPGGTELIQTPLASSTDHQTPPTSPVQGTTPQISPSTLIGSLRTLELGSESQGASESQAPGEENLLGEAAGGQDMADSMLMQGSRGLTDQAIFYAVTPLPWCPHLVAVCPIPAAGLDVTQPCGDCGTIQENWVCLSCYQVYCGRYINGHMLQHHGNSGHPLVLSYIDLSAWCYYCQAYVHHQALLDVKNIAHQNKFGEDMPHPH
Summary of the method: (§1)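 Each deacetylase was run in a Fluor de Lys (FDL) fluorogenic deacetylation assay as a selectivity screen, with compound tested at concentrations up to 200 μM. IC50 was estimated from the dose-response.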

[4] = molecular target: T1, NAD-dependent protein deacylase sirtuin-6; test: Binding affinity to SIRT6 (unknown origin) by isothermal titration calorimetry
[5] = molecular target: T1, NAD-dependent protein deacylase sirtuin-6; test: Binding affinity to SIRT6 (unknown origin) assessed as change in melting temperature at 40 uM by differential scanning fluorimetry
[6] = molecular target: T1, NAD-dependent protein deacylase sirtuin-6; test: Inhibition of SIRT6 (unknown origin) using Ac-RYQK(Ac)-AMC as substrate by Fluor de Lys assay
Histone deacetylase 4 = Histone deacetylase 4 (Homo sapiens, UniProt P56524); test: Inhibition of HDAC4 (unknown origin); summary of the method: as §1
Histone deacetylase 3 = Histone deacetylase 3 (Homo sapiens, UniProt O15379); test: Inhibition of HDAC3 (unknown origin); summary of the method: as §1
Chain of Histone deacetylase 3 (O15379 whole entry): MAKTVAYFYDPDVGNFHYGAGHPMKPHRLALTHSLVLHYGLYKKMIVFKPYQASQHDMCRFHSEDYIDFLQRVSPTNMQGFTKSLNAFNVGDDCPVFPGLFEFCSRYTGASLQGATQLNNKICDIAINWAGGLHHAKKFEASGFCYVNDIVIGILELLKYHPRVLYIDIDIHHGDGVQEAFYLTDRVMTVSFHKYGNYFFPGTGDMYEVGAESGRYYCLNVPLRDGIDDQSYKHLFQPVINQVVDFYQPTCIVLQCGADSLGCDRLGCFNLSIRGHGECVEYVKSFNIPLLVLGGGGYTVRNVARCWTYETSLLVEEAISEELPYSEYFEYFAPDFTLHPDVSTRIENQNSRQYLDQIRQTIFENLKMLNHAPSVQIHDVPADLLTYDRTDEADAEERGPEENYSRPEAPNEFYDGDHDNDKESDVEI

T1 sequence (Q8N6T7 whole entry): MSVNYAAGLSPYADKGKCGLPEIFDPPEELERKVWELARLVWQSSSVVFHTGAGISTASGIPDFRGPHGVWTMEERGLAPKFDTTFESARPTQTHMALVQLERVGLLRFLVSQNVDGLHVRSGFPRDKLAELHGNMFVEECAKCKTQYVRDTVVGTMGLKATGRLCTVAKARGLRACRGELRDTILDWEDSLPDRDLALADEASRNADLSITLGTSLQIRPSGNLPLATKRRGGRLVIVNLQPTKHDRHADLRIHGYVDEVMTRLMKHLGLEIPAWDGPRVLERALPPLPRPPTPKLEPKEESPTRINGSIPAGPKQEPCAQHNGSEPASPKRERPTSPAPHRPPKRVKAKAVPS
Chain of Histone deacetylase 4 (P56524 whole entry): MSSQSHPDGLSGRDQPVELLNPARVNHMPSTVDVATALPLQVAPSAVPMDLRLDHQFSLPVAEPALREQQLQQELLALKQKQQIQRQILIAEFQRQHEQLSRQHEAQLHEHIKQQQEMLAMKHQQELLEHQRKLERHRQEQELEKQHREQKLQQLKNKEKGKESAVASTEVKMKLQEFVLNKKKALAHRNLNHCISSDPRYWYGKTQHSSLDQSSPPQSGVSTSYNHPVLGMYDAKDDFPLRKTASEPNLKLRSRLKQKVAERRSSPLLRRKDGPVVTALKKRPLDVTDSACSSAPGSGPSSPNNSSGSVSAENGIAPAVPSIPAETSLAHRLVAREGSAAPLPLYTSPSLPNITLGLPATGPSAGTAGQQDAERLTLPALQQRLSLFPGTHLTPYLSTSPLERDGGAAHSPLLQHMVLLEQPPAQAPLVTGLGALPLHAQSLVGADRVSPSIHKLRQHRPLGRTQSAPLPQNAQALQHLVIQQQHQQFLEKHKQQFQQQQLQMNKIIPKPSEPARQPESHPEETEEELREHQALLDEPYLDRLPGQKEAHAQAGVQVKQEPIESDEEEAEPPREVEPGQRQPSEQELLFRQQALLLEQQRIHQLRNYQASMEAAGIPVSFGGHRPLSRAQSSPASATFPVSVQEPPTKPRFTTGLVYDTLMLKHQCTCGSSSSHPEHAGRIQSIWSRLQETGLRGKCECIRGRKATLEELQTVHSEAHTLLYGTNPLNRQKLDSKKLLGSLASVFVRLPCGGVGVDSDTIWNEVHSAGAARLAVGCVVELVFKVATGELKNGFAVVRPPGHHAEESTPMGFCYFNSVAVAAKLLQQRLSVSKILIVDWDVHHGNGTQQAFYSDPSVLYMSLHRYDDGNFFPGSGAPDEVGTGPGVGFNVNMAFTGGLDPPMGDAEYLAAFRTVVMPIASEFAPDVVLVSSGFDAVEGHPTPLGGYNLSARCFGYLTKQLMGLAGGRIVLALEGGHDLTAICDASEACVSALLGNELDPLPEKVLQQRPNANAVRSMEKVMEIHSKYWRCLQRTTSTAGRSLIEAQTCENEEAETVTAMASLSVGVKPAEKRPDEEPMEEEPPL

## CN1CCN(c2ccc([N+](=O)[O-])c(N)c2)CC1
[1]
  Kd: 9.76 µM
[2]
  Activity: Non-Toxic
Mus musculus
  Activity: Active
[3]
  IC50: > 200 µM
[4]
  Kd: 10 µM
[5]
  ΔTm: 1.88 °C
[6]
  IC50: 4.93 µM
Histone deacetylase 4
  IC50: > 200 µM
Histone deacetylase 3
  IC50: > 200 µM
